Results published in ChEMBL document CHEMBL1152456, “A MurF inhibitor that disrupts cell wall biosynthesis in Escherichia coli” (Antimicrob Agents Chemother, 2007).
Values after ≈ are worked out from the molar mass of the structure shown. Active and inactive are the calls of the source. The rule behind the calls is not given here. Positions of bridges follow the written chain, without caps; N, C: chain ends. Non-standard residues stand in square brackets, D forms with d. Residues, ends and D or L forms follow the SMILES beside them. Dab = NCC[C@H](N)C(=O)O

Legend:
[1] = Inhibition of Escherichia coli MurF assessed as appearance of UDP-MurNAc-pentapeptide product by HPLC
How it was run: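 HPLC assay of E. coli MurF. Enzyme at 4 nM final in 100 mM Tris-Cl pH 8.5, 5 mM ATP, 300 mM NaCl, preincubated 10 min at room temperature with compound or DMSO. D-Ala-D-Ala and a completed Mpl reaction supplying UDP-MurNAc-tripeptide were then added. Reaction ran 15 min at 37°C and was stopped with trifluoroacetic acid. Pentapeptide and tripeptide peaks were quantified by HPLC to give IC50.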

[2] = Binding affinity to Escherichia coli MurF by HTS assay in absence of ATP
Staphylococcus aureus [3] = assay: Antibacterial activity against Staphylococcus aureus ATCC 29213 by CLSI broth microdilution method; type: functional
How it was run: (§1)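 MICs by CLSI broth microdilution in cation-adjusted Mueller-Hinton broth. Strains came from ATCC or an in-house collection; NovaBlue was purchased.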

Escherichia coli [4] = assay: Binding affinity to Escherichia coli MurF assessed as increase in enzyme melting temperature by thermofluor analysis in presence of ATP
How it was run: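 ThermoFluor thermal shift binding assay on E. coli MurF run in the presence of ATP; read-out is the change in Tm.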

Escherichia coli [5] = assay: Antibacterial activity against LPS-deffective Escherichia coli OC2530 by CLSI broth microdilution method; type: functional; how it was run: as §1
[6] = Binding affinity to Escherichia coli MurF by HTS assay in presence of ATP
Escherichia coli [7] = assay: Ratio of Kd for Escherichia coli MurF in absence of ATP to Kd for Escherichia coli MurF in presence of ATP
Escherichia coli [8] = assay: Inhibition of Escherichia coli OC2530 MurF assessed as ratio of UDP-MurNAc-tripeptide/UDP-MurNAc-pentapeptide level at 2 times MIC after 30 mins by HPLC
How it was run: (§2)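 UDP-precursor pools. 125 ml OC2530 cultures at A600 0.3 treated with 2x MIC compound or DMSO for 30 min. Cells chilled, washed in cold 0.9% NaCl and lysed in cold 5% trichloroacetic acid 30 min on ice. Supernatants ether-extracted six times. UDP-MurNAc-tripeptide and -pentapeptide purified and quantitated. One representative of two independent experiments.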

Staphylococcus aureus [9] = assay: Antibacterial activity against methicillin-resistant Staphylococcus aureus COL OC3726 by CLSI broth microdilution method; type: functional
How it was run: (§3)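 Broth microdilution MIC following CLSI method, in cation-adjusted Mueller-Hinton broth; strains from ATCC or the company strain collection.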

Escherichia coli [10] = assay: Antibacterial activity against LPS-deffective Escherichia coli OC2530 by CLSI broth microdilution method in presence of permeabilizer polymyxin B nonapeptide; type: functional
Enterococcus faecalis = assay: Antibacterial activity against Enterococcus faecalis ATCC 29212 by CLSI broth microdilution method; type: functional; how it was run: as §1
Staphylococcus aureus [11] = assay: Antibacterial activity against methicillin-resistant Staphylococcus aureus OC2878 by CLSI broth microdilution method; type: functional; how it was run: as §3
Staphylococcus aureus [12] = assay: Antibacterial activity against Staphylococcus aureus OC4172 by CLSI broth microdilution method; type: functional; how it was run: as §1
Escherichia coli [13] = assay: Bactericidal activity against LPS-deffective Escherichia coli OC2530 assessed as log reduction in CFU at 2 times MIC after 3 hrs relative to control; type: functional
How it was run: (§4)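 Killing. OC2530 at mid-log treated with 2x MIC compound. Aliquots taken from replicate Bioscreen wells at set times, serially diluted in PBS, spiral-plated and colonies counted. Mean ± SD of two independent experiments.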

Escherichia coli [14] = assay: Bactericidal activity against LPS-deffective Escherichia coli OC2530 assessed as log reduction in CFU at 2 times MIC after 30 mins relative to control; type: functional; how it was run: as §4
Escherichia coli [15] = assay: Antibacterial activity against Escherichia coli NovaBlue by CLSI broth microdilution method in presence of permeabilizer polymyxin B nonapeptide; type: functional; how it was run: as §1
Escherichia coli [16] = assay: Antibacterial activity against Escherichia coli OC9040 by CLSI broth microdilution method; type: functional; how it was run: as §1
Escherichia coli [17] = assay: Antibacterial activity against mid-log culture of LPS-deffective Escherichia coli OC2530 assessed as cell lysis at 2 times MIC by optical density study; type: functional, organism-based
How it was run: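 Growth curve. E. coli OC2530 grown with aeration to mid-log (A600 0.3), compound added at 2x MIC final. Samples transferred at once to replicate Bioscreen wells, 37°C with continuous shaking, A580 read every 15 min; 10 wells per culture.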

Enterococcus faecium = assay: Antibacterial activity against Enterococcus faecium OC3312 by CLSI broth microdilution method; type: functional; how it was run: as §1
Escherichia coli [18] = assay: Antibacterial activity against Escherichia coli OC2605 by CLSI broth microdilution method; type: functional; how it was run: as §3
Pseudomonas aeruginosa = assay: Antibacterial activity against Pseudomonas aeruginosa ATCC 27853 by CLSI broth microdilution method; type: functional; how it was run: as §1
Escherichia coli [19] = assay: Antibacterial activity against Escherichia coli NovaBlue by CLSI broth microdilution method; type: functional; how it was run: as §1
Escherichia coli [20] = assay: Antibacterial activity against Escherichia coli ATCC 25922 by CLSI broth microdilution method in presence of permeabilizer polymyxin B nonapeptide; type: functional; how it was run: as §1
Escherichia coli [21] = assay: Antibacterial activity against Escherichia coli ATCC 25922 by CLSI broth microdilution method; type: functional; how it was run: as §1
Escherichia coli [22] = assay: Antibacterial activity against LPS-deffective Escherichia coli OC2530 assessed as cell lysis at 2 times MIC by colony forming assay; type: functional, organism-based
Escherichia coli [23] = assay: Effect on muropeptide composition in LPS-deffective Escherichia coli OC2530 assessed as decrease in UDP-MurNAc-pentapeptide level at 2 times MIC after 30 mins relative to control; type: functional; parameters: scale not given: the % may be the effect or the level left; how it was run: as §2
Escherichia coli [24] = assay: Effect on muropeptide composition in LPS-deffective Escherichia coli OC2530 assessed as increase in UDP-MurNAc-tripeptide level at 2 times MIC after 30 mins relative to control; type: functional; how it was run: as §2

IC50 [1]	MIC (Staphylococcus aureus [3])	ΔTm (Escherichia coli [4])	MIC (Escherichia coli [5])	SMILES	Kd [2]	Kd [6]	further results
0.33 µM	> 32 mg/L	1.82 °C	> 32 mg/L	COc1ccc(C(NC(=O)c2cccc(OC)c2)c2cc(Cl)c3cccnc3c2O)cc1 (stereo unspecified)	2.5 µM	11 µM	–
25 µM	> 64 mg/L	0.74 °C	> 64 mg/L	COc1ccc(C(=O)NC(c2ccc(OC)c(OC)c2)c2cc(Cl)c3cccnc3c2O)cc1 (stereo unspecified)	–	–	–
1.25 µM	> 32 mg/L	1.81 °C	> 32 mg/L	COc1cccc(C(=O)NC(/C=C/c2ccccc2)c2cc(Cl)c3cccnc3c2O)c1 (stereo unspecified)	3.3 µM	10 µM	–
0.75 µM	> 32 mg/L	1.59 °C	> 32 mg/L	COc1cccc(C(=O)NC(c2ccc3c(c2)OCO3)c2cc(Cl)c3cccnc3c2O)c1 (stereo unspecified)	3.3 µM	4.5 µM	–
0.8 µM	32 mg/L (≈ 85.9 µM)	3.35 °C	16 mg/L (≈ 43 µM)	O=C(NC(c1ccccc1F)c1ccc2cccnc2c1O)c1ccccc1 (stereo unspecified)	20 µM	20 µM	–
0.44 µM	32 mg/L (≈ 80.3 µM)	1.74 °C	32 mg/L (≈ 80.3 µM)	O=C(NC(c1ccc2c(c1)OCO2)c1ccc2cccnc2c1O)c1ccccc1 (stereo unspecified)	50 µM	12 µM	Ratio (Escherichia coli [7]): 4
1.9 µM	> 32 mg/L	2.2 °C	> 32 mg/L	COc1cccc(C(=O)NC(c2ccccc2OC)c2cc(Cl)c3cccnc3c2O)c1 (stereo unspecified)	10 µM	14 µM	–
0.87 µM	32 mg/L (≈ 86.9 µM)	2.41 °C	32 mg/L (≈ 86.9 µM)	Cc1ccc(C(NC(=O)c2ccccc2)c2ccc3cccnc3c2O)cc1 (stereo unspecified)	33 µM	20 µM	Ratio (Escherichia coli [8]): 0.02
–	50 mg/L (≈ 51.9 µM)	–	6.2 mg/L (≈ 6.44 µM)	CC(C)C[C@@H]1NC(=O)[C@@H](Cc2ccccc2)NC(=O)[C@H](CCN)NC(=O)[C@@H](NC(=O)[C@H](CCN)NC(=O)[C@@H](N)[C@@H](C)O)CCNC(=O)[C@H]([C@@H](C)O)NC(=O)[C@H](CCN)NC(=O)[C@H](CCN)NC1=O [POLYMYXIN B NONAPEPTIDE] (H-T[Dab][Dab][Dab][dF]L[Dab][Dab]T; lactam 3-C)	–	–	MIC (Escherichia coli [19]): 25 mg/L (≈ 26 µM)
16 µM	32 mg/L (≈ 77.2 µM)	2.86 °C	8 mg/L (≈ 19.3 µM)	COc1ccc(C(NC(=O)c2ccccc2)c2ccc3cccnc3c2O)cc1OC (stereo unspecified)	100 µM	14 µM	Ratio (Escherichia coli [7]): 4; Ratio (Escherichia coli [8]): 0.04

SMILES	IC50 [1]	MIC (Staphylococcus aureus [3])	ΔTm (Escherichia coli [4])	MIC (Escherichia coli [5])	Kd [2]	Kd [6]	further results
N[C@@H]1CONC1=O [CYCLOSERINE]	–	32 mg/L (≈ 313 µM)	–	64 mg/L (≈ 627 µM)	–	–	MIC (Staphylococcus aureus [9]): 32 mg/L (≈ 313 µM); MIC (Escherichia coli [10]): 64 mg/L; MIC (Enterococcus faecalis): 128 mg/L (≈ 1250 µM); MIC (Staphylococcus aureus [11]): 64 mg/L (≈ 627 µM); MIC (Staphylococcus aureus [12]): 32 mg/L (≈ 313 µM); Activity (Escherichia coli [13]): >5; Activity (Escherichia coli [14]): 0.5; MIC (Escherichia coli [15]): 64 mg/L; MIC (Escherichia coli [16]): 32 mg/L (≈ 313 µM); Activity (Escherichia coli [17]): Active; MIC (Enterococcus faecium): 64 mg/L (≈ 627 µM); MIC (Escherichia coli [18]): 16 mg/L (≈ 157 µM); MIC (Pseudomonas aeruginosa): > 128 mg/L; MIC (Escherichia coli [19]): 64 mg/L (≈ 627 µM); Ratio (Escherichia coli [8]): 30.3; MIC (Escherichia coli [20]): 32 mg/L; MIC (Escherichia coli [21]): 32 mg/L (≈ 313 µM); Activity (Escherichia coli [22]): Active
O=C(Nc1ccc(F)cc1)OC(CCN1CCC(O)(c2ccc(Cl)cc2)CC1)c1ccccc1 (stereo unspecified)	26 µM	16 mg/L (≈ 33.1 µM)	–	8 mg/L (≈ 16.6 µM)	–	–	MIC (Staphylococcus aureus [9]): 16 mg/L (≈ 33.1 µM); MIC (Escherichia coli [10]): 4 mg/L; MIC (Enterococcus faecalis): 16 mg/L (≈ 33.1 µM); MIC (Staphylococcus aureus [11]): 16 mg/L (≈ 33.1 µM); Activity (Escherichia coli [23]): 50%; MIC (Staphylococcus aureus [12]): 8 mg/L (≈ 16.6 µM); Activity (Escherichia coli [13]): 5; fold change (FC) (Escherichia coli [24]): 15; Activity (Escherichia coli [14]): 1; MIC (Escherichia coli [15]): 16 mg/L; MIC (Escherichia coli [16]): > 32 mg/L; Activity (Escherichia coli [17]): Active; MIC (Enterococcus faecium): 16 mg/L (≈ 33.1 µM); MIC (Escherichia coli [18]): > 32 mg/L; MIC (Pseudomonas aeruginosa): > 32 mg/L; MIC (Escherichia coli [19]): > 64 mg/L; MIC (Escherichia coli [20]): 16 mg/L; MIC (Escherichia coli [21]): > 32 mg/L; Activity (Escherichia coli [22]): Active
